From ChEMBL document CHEMBL1152541, “Staurosporine tethered peptide ligands that target cAMP-dependent protein kinase (PKA): optimization and selectivity profiling” (Bioorg Med Chem, 2009)
*1 amine or outer side, *2 acyl side, *3 side chain or, on linkers, in order; H or OH if unused. Where a SMILES comes first, the peptide text is derived from it. Bridges are numbered along the chain shown (N, C = ends). [ ]: non-standard residue; d: D form. The star is where a group is joined. Staurosporine = CO[C@@H]1[C@H](N(C)*)C[C@H]2O[C@]1(C)n1c3ccccc3c3c4c(c5c6ccccc6n2c5c31)C(=O)NC4; Suc = O=C(CCC(=O)[*:2])[*:1]; Dap = NC[C@H](N)C(=O)O; βAla = NCCC(=O)O

What was measured:
[1] = biological target: Glycogen synthase kinase-3 beta (Homo sapiens) (UniProt P49841); assay: Ratio of compound to staurosporine binding affinity to human GSK3-beta in presence of DTT
[2] = biological target: cAMP-dependent protein kinase catalytic subunit alpha (Homo sapiens) (UniProt P17612); assay: Binding affinity to human PKACalpha at 500 nM by cell-based competition binding assay relative to control in presence of DTT
[3] = biological target: Non-receptor tyrosine-protein kinase TYK2 (Homo sapiens) (UniProt P29597); assay: Binding affinity to human TYK2 kinase domain 2 at 500 nM by cell-based competition binding assay relative to control in presence of DTT
[4] = biological target: Glycogen synthase kinase-3 beta (Homo sapiens) (UniProt P49841); assay: Binding affinity to human GSK3-beta at 500 nM by cell-based competition binding assay relative to control in presence of DTT
Method in brief: (§1)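 Competition binding screen (Ambit) across a panel of 90 kinases, scoring test ligand displacement of each kinase's binding relative to control. The screen ran under reducing conditions with 7.5 mM DTT.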

[5] = biological target: Epidermal growth factor receptor (Homo sapiens) (UniProt P00533); assay: Binding affinity to human EGFR at 200 nM by cell-based competition binding assay relative to control in presence of DTT
Method in brief: (§2)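 Commercial (Ambit) competitive kinase-binding panel of 90 kinases measured the binding profile. Run under reducing conditions of 7.5 mM DTT. Binding is expressed relative to control.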

[6] = biological target: Mitogen-activated protein kinase 11 (Homo sapiens) (UniProt Q15759); assay: Binding affinity to human p38beta at 200 nM by cell-based competition binding assay relative to control in presence of DTT
[7] = biological target: Cyclin-dependent kinase 16 (Homo sapiens) (UniProt Q00536); assay: Binding affinity to human PCTK1 at 200 nM by cell-based competition binding assay relative to control in presence of DTT
[8] = biological target: T1, Tyrosine-protein kinase JAK3 (Homo sapiens) (UniProt P52333); assay: Binding affinity to human JAK3 kinase domain 2 at 200 nM by cell-based competition binding assay relative to control in presence of DTT; method in brief: as §1
T1 sequence (whole entry): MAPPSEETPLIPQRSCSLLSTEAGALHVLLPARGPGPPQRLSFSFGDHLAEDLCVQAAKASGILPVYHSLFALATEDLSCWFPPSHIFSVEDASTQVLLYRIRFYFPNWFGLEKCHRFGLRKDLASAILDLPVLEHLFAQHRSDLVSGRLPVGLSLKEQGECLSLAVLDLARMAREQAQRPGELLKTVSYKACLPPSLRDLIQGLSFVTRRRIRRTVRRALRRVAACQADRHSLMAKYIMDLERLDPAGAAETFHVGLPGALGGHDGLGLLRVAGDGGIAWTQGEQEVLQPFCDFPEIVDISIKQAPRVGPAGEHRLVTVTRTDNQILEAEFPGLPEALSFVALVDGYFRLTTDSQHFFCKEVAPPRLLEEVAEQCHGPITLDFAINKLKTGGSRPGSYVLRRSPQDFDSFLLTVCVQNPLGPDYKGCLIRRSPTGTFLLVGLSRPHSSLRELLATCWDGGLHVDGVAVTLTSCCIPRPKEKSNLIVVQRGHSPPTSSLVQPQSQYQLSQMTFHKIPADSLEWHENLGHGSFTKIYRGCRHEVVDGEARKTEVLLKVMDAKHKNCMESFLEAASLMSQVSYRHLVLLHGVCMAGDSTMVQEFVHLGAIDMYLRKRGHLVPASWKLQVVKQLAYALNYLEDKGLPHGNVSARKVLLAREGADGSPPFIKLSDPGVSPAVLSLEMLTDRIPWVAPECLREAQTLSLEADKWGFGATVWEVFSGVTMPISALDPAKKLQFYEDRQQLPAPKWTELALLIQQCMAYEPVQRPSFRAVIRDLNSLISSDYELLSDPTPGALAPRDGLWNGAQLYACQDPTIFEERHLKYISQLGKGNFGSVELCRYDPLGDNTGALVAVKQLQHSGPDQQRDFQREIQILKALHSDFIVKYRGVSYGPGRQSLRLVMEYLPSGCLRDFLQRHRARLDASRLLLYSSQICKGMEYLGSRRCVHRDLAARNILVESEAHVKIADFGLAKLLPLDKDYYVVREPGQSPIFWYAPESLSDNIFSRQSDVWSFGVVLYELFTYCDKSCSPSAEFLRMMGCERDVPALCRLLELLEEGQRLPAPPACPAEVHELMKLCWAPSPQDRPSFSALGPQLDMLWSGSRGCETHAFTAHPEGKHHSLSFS

[9] = biological target: Aurora kinase B (Homo sapiens) (UniProt Q96GD4); assay: Binding affinity to human aurora kinase B at 200 nM by cell-based competition binding assay relative to control in presence of DTT
[10] = tested on: Epidermal growth factor receptor (Homo sapiens), P00533 [L858R]; assay: Binding affinity to human EGFR L858R mutant at 200 nM by cell-based competition binding assay relative to control in presence of DTT; method in brief: as §2
[11] = biological target: Platelet-derived growth factor receptor beta (Homo sapiens) (UniProt P09619); assay: Binding affinity to human PDGFRbeta at 200 nM by cell-based competition binding assay relative to control in presence of DTT
[12] = biological target: Hepatocyte growth factor receptor (Homo sapiens) (UniProt P08581); assay: Binding affinity to human MET at 50 nM by cell-based competition binding assay relative to control in presence of DTT
[13] = biological target: T1, Tyrosine-protein kinase JAK3 (Homo sapiens); assay: Binding affinity to human JAK3 kinase domain 2 at 50 nM by cell-based competition binding assay relative to control in presence of DTT; method in brief: as §1
[14] = biological target: Glycogen synthase kinase-3 beta (Homo sapiens) (UniProt P49841); assay: Binding affinity to human GSK3-beta at 50 nM by cell-based competition binding assay relative to control in presence of DTT; method in brief: as §1
[15] = biological target: Insulin receptor (Homo sapiens) (UniProt P06213); assay: Binding affinity to human INSR at 50 nM by cell-based competition binding assay relative to control in presence of DTT; method in brief: as §1
[16] = biological target: Serine/threonine-protein kinase 32C (Homo sapiens) (UniProt Q86UX6); assay: Binding affinity to human YANK3 at 50 nM by cell-based competition binding assay relative to control in presence of DTT
Serine/threonine-protein kinase 32C (Homo sapiens), sequence (Q86UX6 whole entry): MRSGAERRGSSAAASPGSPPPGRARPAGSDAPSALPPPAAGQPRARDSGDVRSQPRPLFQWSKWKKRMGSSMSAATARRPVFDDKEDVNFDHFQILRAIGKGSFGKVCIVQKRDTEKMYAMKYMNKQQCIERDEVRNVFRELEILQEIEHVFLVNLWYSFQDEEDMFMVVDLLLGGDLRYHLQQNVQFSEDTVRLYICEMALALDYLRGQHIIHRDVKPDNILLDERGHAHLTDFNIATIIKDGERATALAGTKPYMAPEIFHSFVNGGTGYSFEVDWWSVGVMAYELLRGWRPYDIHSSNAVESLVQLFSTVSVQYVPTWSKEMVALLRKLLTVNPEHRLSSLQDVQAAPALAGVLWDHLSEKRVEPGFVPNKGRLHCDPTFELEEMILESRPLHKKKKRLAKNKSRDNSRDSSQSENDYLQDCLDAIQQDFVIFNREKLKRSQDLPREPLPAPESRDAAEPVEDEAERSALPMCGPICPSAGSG

Glycogen synthase kinase-3 beta (Homo sapiens), sequence (P49841 whole entry, looked up): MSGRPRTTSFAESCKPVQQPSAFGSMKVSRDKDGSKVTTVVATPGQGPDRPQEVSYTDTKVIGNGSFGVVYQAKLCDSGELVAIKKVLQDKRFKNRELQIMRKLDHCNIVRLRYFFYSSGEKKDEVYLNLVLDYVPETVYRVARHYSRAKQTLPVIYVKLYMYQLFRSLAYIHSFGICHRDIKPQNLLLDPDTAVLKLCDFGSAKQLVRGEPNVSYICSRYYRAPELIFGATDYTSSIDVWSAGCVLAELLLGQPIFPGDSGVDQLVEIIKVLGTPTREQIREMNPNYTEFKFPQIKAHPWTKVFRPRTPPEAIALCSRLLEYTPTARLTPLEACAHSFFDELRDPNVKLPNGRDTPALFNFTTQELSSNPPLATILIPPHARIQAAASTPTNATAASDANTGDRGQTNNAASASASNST
Non-receptor tyrosine-protein kinase TYK2 (Homo sapiens), sequence (P29597 whole entry, the tested form may be a part): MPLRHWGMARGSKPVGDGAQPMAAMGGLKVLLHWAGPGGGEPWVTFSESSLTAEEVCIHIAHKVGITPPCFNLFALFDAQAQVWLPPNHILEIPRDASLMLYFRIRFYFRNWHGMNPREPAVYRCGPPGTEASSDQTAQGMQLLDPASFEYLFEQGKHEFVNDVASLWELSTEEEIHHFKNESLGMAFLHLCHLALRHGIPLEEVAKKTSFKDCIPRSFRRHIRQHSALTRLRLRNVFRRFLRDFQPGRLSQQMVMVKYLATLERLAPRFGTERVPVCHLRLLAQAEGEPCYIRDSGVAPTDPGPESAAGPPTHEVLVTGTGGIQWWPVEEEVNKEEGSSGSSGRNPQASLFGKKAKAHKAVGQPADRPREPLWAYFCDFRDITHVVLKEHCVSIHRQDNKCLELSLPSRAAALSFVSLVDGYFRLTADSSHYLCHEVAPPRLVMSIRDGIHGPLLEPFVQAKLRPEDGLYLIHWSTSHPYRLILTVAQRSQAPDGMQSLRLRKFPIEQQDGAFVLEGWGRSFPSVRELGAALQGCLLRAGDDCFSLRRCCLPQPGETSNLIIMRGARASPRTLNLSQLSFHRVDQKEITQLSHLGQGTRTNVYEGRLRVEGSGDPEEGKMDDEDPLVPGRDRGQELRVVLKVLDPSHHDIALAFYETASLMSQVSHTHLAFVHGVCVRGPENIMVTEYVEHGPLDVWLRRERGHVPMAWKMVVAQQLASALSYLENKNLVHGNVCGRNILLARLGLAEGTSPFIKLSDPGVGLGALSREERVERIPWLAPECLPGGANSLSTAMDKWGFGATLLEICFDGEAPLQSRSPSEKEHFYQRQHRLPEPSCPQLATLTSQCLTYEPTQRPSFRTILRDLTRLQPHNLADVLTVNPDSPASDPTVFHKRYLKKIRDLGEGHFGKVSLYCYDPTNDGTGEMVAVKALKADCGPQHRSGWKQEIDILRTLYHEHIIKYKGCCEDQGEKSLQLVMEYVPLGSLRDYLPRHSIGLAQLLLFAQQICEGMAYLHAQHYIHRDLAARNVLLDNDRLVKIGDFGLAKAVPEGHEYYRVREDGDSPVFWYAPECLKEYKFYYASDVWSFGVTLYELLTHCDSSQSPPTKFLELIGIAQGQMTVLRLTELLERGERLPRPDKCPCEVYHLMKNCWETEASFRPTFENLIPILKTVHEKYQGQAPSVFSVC
Insulin receptor (Homo sapiens), sequence (P06213 28-758 limits assumed): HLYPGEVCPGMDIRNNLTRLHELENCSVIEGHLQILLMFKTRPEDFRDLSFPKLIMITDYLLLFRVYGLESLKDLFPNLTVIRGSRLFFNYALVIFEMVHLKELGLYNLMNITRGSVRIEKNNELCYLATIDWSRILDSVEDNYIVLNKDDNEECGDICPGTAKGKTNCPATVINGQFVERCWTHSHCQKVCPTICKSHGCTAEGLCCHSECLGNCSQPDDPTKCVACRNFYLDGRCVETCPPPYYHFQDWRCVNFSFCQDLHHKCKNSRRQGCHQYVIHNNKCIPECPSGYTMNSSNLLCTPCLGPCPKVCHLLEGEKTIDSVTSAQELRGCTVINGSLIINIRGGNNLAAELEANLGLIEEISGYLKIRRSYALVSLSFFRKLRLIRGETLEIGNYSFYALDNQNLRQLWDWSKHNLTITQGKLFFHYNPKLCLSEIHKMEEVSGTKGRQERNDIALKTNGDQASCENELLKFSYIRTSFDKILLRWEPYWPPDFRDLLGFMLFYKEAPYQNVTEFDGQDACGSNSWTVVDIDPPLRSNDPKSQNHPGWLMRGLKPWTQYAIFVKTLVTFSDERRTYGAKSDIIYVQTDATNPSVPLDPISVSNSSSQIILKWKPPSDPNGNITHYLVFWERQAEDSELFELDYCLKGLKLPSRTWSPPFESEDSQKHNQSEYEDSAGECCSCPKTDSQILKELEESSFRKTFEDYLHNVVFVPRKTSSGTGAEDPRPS
Insulin receptor (Homo sapiens), sequence (P06213 763-1382 limits assumed): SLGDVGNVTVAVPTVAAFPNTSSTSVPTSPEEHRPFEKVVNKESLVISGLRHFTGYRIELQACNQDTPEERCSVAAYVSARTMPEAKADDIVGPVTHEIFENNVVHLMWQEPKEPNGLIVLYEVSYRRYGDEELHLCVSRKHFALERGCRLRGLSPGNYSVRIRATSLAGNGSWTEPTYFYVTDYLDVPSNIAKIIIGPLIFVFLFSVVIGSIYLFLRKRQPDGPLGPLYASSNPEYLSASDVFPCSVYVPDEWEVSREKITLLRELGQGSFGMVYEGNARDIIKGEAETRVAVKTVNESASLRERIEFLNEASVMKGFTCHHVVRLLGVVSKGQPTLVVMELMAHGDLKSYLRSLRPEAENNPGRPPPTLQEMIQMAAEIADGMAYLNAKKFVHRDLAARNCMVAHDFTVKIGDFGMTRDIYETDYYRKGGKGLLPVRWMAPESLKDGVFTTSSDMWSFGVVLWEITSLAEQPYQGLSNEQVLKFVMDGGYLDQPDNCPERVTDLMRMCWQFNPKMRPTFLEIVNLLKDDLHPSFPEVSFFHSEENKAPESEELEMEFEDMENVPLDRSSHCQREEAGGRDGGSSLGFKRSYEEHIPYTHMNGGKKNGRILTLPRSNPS
Aurora kinase B (Homo sapiens), sequence (Q96GD4 whole entry): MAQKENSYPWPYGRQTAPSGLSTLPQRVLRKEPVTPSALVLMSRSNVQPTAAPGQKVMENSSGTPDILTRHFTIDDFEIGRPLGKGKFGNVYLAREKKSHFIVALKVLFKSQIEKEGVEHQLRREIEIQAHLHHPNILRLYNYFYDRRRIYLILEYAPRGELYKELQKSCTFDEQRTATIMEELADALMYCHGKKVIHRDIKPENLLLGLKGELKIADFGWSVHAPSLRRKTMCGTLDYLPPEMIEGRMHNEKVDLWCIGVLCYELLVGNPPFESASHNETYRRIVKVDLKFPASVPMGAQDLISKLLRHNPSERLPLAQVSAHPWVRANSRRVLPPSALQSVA
Mitogen-activated protein kinase 11 (Homo sapiens), sequence (Q15759 whole entry): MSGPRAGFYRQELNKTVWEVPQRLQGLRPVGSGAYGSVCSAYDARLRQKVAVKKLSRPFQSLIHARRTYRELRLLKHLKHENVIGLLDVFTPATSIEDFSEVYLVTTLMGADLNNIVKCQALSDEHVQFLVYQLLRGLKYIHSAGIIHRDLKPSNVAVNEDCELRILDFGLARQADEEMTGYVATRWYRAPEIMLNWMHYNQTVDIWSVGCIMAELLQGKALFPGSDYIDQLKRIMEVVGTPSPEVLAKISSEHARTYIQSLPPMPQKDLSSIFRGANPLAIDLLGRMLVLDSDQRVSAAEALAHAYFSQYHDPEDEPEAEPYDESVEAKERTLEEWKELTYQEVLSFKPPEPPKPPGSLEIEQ
Cyclin-dependent kinase 16 (Homo sapiens), sequence (Q00536 whole entry, the tested form may be a part): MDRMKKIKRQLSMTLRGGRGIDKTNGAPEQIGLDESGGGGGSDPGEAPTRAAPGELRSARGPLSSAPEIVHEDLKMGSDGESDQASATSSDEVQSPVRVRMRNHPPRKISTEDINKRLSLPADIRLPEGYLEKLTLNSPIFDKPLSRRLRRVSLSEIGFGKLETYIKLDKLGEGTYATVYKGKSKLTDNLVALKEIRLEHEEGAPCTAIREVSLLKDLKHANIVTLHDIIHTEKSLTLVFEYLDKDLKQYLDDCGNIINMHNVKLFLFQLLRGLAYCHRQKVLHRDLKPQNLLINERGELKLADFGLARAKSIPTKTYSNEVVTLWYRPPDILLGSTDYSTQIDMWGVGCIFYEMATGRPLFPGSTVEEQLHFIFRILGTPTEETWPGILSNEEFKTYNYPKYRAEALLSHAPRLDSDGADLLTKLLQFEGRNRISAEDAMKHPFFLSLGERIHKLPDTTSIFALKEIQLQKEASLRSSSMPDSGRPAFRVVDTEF

CO[C@@H]1[C@H](N(C)C(=O)CCC(=O)NCCC(=O)NCCC(=O)NCCC(N)=O)C[C@H]2O[C@]1(C)n1c3ccccc3c3c4c(c5c6ccccc6n2c5c31)C(=O)NC4
Selectivity ratio [1]: 7
Activity [2]: 52%
Activity [3]: 19%
Activity [4]: 94%

CO[C@@H]1[C@H](N(C)C(=O)CCC(=O)NCCC(=O)NCCC(=O)NCCC(=O)NCCC(=O)NCCC(=O)NCCC(=O)NCCC(=O)N[C@H]2CSSC[C@@H](C(=O)NCC(N)=O)NC(=O)CNC(=O)[C@H](Cc3ccccc3)NC(=O)[C@H](C(C)C)NC(=O)[C@H](CCCNC(=N)N)NC(=O)[C@H](Cc3ccccc3)NC(=O)[C@H](C(C)C)NC2=O)C[C@H]2O[C@]1(C)n1c3ccccc3c3c4c(c5c6ccccc6n2c5c31)C(=O)NC4 ({Staurosporine-Suc-βAla-βAla-βAla-βAla-βAla-βAla-βAla}-CVFRVFGCG-NH2; disulfide 1-8)
Activity [5]: 96%
Activity [6]: 100%
Activity [7]: 94%
Activity [8]: 4.6%
Activity [9]: 5.8%
Activity [10]: 86%
Activity [11]: 3.2%

CO[C@@H]1[C@H](N(C)C(=O)CCC(=O)NCCC(=O)NCCC(=O)NCCC(=O)NCCC(=O)NCCC(=O)NCCC(=O)NCCC(=O)N[C@H]2CNC(=O)C[C@@H](C(N)=O)NC(=O)CNC(=O)[C@H](Cc3ccccc3)NC(=O)[C@H](C(C)C)NC(=O)[C@H](CCCNC(=N)N)NC(=O)[C@H](Cc3ccccc3)NC(=O)[C@H](C(C)C)NC2=O)C[C@H]2O[C@]1(C)n1c3ccccc3c3c4c(c5c6ccccc6n2c5c31)C(=O)NC4 ({Staurosporine-Suc-βAla-βAla-βAla-βAla-βAla-βAla-βAla}-[Dap]VFRVFGD-NH2; lactam 1-8)
Activity [12]: 100%
Activity [13]: 16%
Activity [14]: 74%
Activity [15]: 92%
Activity [16]: 100%
